# Activity calls are given as the source filed them. The rule behind the calls is not given here.
# Legend:
# [1] = target: Cannabinoid receptor 1 (Rattus norvegicus) (UniProt P20272); assay: Antagonist activity at rat cannabinoid CB1 receptor in Wistar rat cerebellar membranes at 10 uM by [35S]GTPgammaS binding assay; assay type: functional, cell membranes; conditions: Cerebellum, Membrane
# In short: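 Uses non-recombinant rat cerebellar membrane fractions as the CB1 source, with [35S]GTPγS binding. Ligand screened at 10 µM for its ability to antagonize the agonist response to 10 nM HU-210.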
# [2] = target: Cannabinoid receptor 2 (Homo sapiens) (UniProt P34972); assay: Agonist activity at human recombinant cannabinoid CB2 receptor expressed in CHO cells at 10 uM by [35S]GTPgammaS binding assay; assay type: functional, cell-based
# Cannabinoid receptor 2 (Homo sapiens), sequence (P34972 whole entry): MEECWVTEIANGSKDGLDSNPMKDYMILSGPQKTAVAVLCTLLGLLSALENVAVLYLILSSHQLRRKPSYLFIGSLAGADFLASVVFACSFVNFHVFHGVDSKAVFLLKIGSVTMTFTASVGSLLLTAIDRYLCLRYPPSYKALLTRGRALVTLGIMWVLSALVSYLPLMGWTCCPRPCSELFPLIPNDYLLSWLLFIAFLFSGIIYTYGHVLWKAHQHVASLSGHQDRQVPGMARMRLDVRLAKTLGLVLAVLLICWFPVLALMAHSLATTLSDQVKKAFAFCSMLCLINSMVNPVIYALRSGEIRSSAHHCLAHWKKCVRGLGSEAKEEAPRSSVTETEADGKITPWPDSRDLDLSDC
# In short: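 Single-point screen for G-protein activation at hCB2 with [35S]GTPγS binding, ligand at 10 µM. Response given relative to the 10 nM HU-210 agonist response, in percent. Mean SEM of at least three experiments, each done in duplicate.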
# [3] = target: Cannabinoid receptor 2 (Homo sapiens) (UniProt P34972); assay: Agonist activity at human recombinant cannabinoid CB2 receptor expressed in CHO cells by [35S]GTPgammaS binding assay; assay type: functional, cell-based
# In short: (§1)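 hCB2 [35S]GTPγS binding concentration–response curves, run only for ligands giving over 50% relative activity at 10 µM. logEC50 and Emax come from nonlinear regression fitted to a sigmoidal concentration–response equation. Emax is given as percent of the 10 nM HU-210 response. Mean SEM of at least three experiments in duplicate.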
# [4] = target: Cannabinoid receptor 2 (Homo sapiens) (UniProt P34972); assay: Agonist activity at human recombinant cannabinoid CB2 receptor expressed in CHO cells by [35S]GTPgammaS binding assay relative to HU-210; assay type: functional, cell-based; in short: as §1
# [5] = target: Cannabinoid receptor 1 (Rattus norvegicus) (UniProt P20272); assay: Antagonist activity at rat cannabinoid CB1 receptor in Wistar rat cerebellar membranes by [35S]GTPgammaS binding assay; assay type: functional, cell membranes; conditions: Cerebellum, Membrane
# In short: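 Non-recombinant rat cerebellar membrane fractions, [35S]GTPγS binding. Compounds screened at a single concentration for their ability to antagonise the response to 10 nM HU-210 agonist.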
# Cannabinoid receptor 1 (Rattus norvegicus), sequence (P20272 whole entry): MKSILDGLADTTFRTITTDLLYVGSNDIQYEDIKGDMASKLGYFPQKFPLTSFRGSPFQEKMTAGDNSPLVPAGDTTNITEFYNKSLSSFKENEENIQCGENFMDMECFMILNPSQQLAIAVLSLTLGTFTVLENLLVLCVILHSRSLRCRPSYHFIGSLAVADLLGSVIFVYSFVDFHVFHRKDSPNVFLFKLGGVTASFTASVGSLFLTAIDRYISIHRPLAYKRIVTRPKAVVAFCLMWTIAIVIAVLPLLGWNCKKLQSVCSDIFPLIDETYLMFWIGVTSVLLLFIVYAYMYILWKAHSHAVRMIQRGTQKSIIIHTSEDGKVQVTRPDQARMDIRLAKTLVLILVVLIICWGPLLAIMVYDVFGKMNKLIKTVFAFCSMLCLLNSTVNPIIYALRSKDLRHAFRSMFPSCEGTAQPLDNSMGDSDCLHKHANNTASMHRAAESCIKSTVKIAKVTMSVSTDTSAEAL
Activity [1],Activity [2] [%],Structure (SMILES),pEC50 [3],Emax [4] [%],logEC50 [5]
inactive,10,CCCCCCNc1ccc2ccccc2n1,,,
inactive,44,c1ccc2nc(NCC3CCCCC3)ccc2c1,,,
inactive,17,c1ccc(Oc2cnc3ccccc3c2)cc1,,,
inactive,30,c1ccc(Nc2cnc3ccccc3n2)cc1,,,
inactive,-2,O=C(NCC1CCCCC1)c1cc2ccccc2c(Nc2cccc(C(F)(F)F)c2)n1,,,
inactive,20,CN(C)c1ccc(Nc2ccc3ccccc3n2)cc1,,,
inactive,33,c1ccc(Sc2nccc3ccccc23)cc1,,,
inactive,48,FC(F)(F)c1ccc(Nc2ccc3ccccc3n2)cc1,,,
inactive,13,O=C(NC1CCCCC1)c1cc2ccccc2c(Nc2cccc(C(F)(F)F)c2)n1,,,
inactive,20,c1ccc(CNc2ccc3ccccc3n2)cc1,,,
inactive,33,COc1cc(C(F)(F)F)ccc1Nc1ccc2ccccc2n1,,,
inactive,21,O=C(NCc1ccccc1)c1cnc(Nc2cccc(C(F)(F)F)c2)c2ccccc12,,,
inactive,43,FC(F)(F)c1ccccc1Nc1nccc2ccccc12,,,
inactive,25,FC(F)(F)c1ccc(Nc2nccc3ccccc23)cc1,,,
inactive,38,c1ccc(Nc2ncc3ccccc3n2)cc1,,,
inactive,13,c1ccc(Sc2cnc3ccccc3c2)cc1,,,

Activity [1],Activity [2] [%],Structure (SMILES),pEC50 [3],Emax [4] [%],logEC50 [5]
inactive,39,c1ccc(Nc2ccc3ccccc3n2)cc1,,,
inactive,31,c1ccc(Oc2nccc3ccccc23)cc1,,,
inactive,7,c1ccc2nc(N3CCOCC3)ccc2c1,,,
inactive,10,c1ccc2nc(N3CCCCC3)ccc2c1,,,
inactive,4,COC(=O)c1cc2ccccc2c(Nc2cccc(C(F)(F)F)c2)n1,,,
inactive,20,OCCc1ccc(Nc2ccc3ccccc3n2)cc1,,,
inactive,7,c1ccc(Nc2nccc3ccccc23)cc1,,,
inactive,1,COc1ccccc1NC(=O)c1cnc(Nc2cccc(C(F)(F)F)c2)c2ccccc12,,,
inactive,3,CCOC(=O)c1ccc(Nc2ccc3ccccc3n2)cc1,,,
inactive,25,N#Cc1cccc(Nc2ccc3ccccc3n2)c1,,,
inactive,10,c1ccc(Nc2ncnc3ccccc23)cc1,,,
inactive,9,c1ccc(Nc2ccnc3ccccc23)cc1,,,
inactive,18,c1ccc(Cc2ccccc2Nc2ccc3ccccc3n2)cc1,,,
inactive,0,O=C(NCc1ccccc1)c1cc2ccccc2c(Nc2cccc(C(F)(F)F)c2)n1,,,
inactive,8,Oc1ccc(Nc2ccc3ccccc3n2)cc1,,,
inactive,22,c1ccc2nc(NC3CCCC3)ccc2c1,,,

Structure (SMILES),Activity [1],Activity [2] [%],pEC50 [3],Emax [4] [%],logEC50 [5]
Clc1cccc(Nc2ccc3ccccc3n2)c1,inactive,58,5.6,70,
COc1ccccc1Nc1ccc2ccccc2n1,inactive,69,5.3,102,
COc1ccc(Nc2ccc3ccccc3n2)cc1,inactive,49,5.7,51,
FC(F)(F)c1cccc(Nc2ncc3ccccc3n2)c1,inactive,53,5.5,67,
FC(F)(F)c1cccc(Nc2cnc3ccccc3n2)c1,inactive,52,5.4,69,
FC(F)(F)c1cccc(Nc2nccc3ccccc23)c1,inactive,102,5.8,124,
Clc1ccc(Nc2ccc3ccccc3n2)cc1,inactive,75,5.7,80,
FC(F)(F)c1cccc(Nc2ccc3ccccc3n2)c1,inactive,64,5.9,65,
Clc1ccccc1Nc1ccc2ccccc2n1,inactive,56,5.2,91,
COc1cccc(Nc2ccc3ccccc3n2)c1,inactive,50,5.6,61,
O=C(c1cnc(Nc2cccc(C(F)(F)F)c2)c2ccccc12)N1CCOCC1,,76,7.8,75,5
FC(F)(F)c1cccc(Nc2ccnc3ccccc23)c1,inactive,50,5.5,58,
O=C(NCC1CCCCC1)c1cnc(Nc2cccc(C(F)(F)F)c2)c2ccccc12,inactive,58,5.8,67,
O=C(NC1CCCCC1)c1cnc(Nc2cccc(C(F)(F)F)c2)c2ccccc12,inactive,54,5.7,73,
Brc1cccc(Nc2ccc3ccccc3n2)c1,inactive,64,5.7,69,
c1ccc(Sc2ccc3ccccc3n2)cc1,inactive,47,5.4,61,
c1ccc2nc(NC3CCCCC3)ccc2c1,inactive,57,5.2,88,
FC(F)(F)c1ccccc1Nc1ccc2ccccc2n1,inactive,63,5.2,103,
FC(F)(F)c1cccc(Nc2ncnc3ccccc23)c1,inactive,68,5.6,79,

# Source: ChEMBL document CHEMBL1641511, “Microwave-assisted synthesis of quinoline, isoquinoline, quinoxaline and quinazoline derivatives as CB2 receptor agonists” (Bioorg Med Chem, 2011)
